Data taken from PMC2911241 (Letters in drug design & discovery, 2010).
Read-outs that look alike come from different tables or passages of the source.

What was measured:
K562 cells = assay: Cell cycle analysis by flow cytometry; format: cell-based, human; settings: for Cell cycle percentage G0/G1 / Cell cycle percentage G2/M / Cell cycle percentage S: K562 cells treated at the IC50, calculated using living cells, mean ± SE; for Effect on cell cycle distribution (in words): K562 cells, each compound at the IC50 value
In short: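 K562 cells grown in RPMI 1640 with 10% FCS, 2 mM L-glutamine, penicillin (100 U/ml) and streptomycin (100 μg/ml) at 37 °C under 5% CO2, then exposed to test compound. Cells washed once in ice-cold PBS and resuspended at 1×10^6/mL in hypotonic propidium iodide (50 μg/mL, 0.1% sodium citrate, 0.03% NP-40) for 30 min. Single-parameter flow cytometry DNA histograms; phase percentages from living cells; hypodiploid peak scored as apoptotic.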

[1] = test system: human chronic myelogenous K562 leukemia cells; assay: Cell proliferation analysis, K562 cells; format: cell-based; settings: Homo sapiens
In short: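 K562 cells grown in RPMI 1640 with 10% FCS, 2 mM L-glutamine, […] and penicillin/streptomycin at 37°C, 5% CO2. DMSO stocks (1 mg/mL) diluted in medium. Cells (1×10^4/well) exposed to increasing concentrations for 24 h at 37°C, then counted electronically. IC50 is 50% growth inhibition vs untreated controls. Duplicate cultures per concentration, repeated experiments, mean ± SE.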

tubulin = assay: Inhibition of [3H]colchicine binding to tubulin; settings: tubulin, colchicine and tested compound at 1, 5 and 1 μM
In short: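 Purified tubulin incubated with [3H]colchicine and test compound for 10 min at 37 °C. Read-out is percent inhibition of radiolabelled colchicine binding. Combretastatin A-4 served as reference at 1 μM.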

[2] = K562, 24 h, read-out: IC50 K562
[3] = K562, read-out: IC50 (nM) in Table 3

Row | IC50 [1, 2] | IC50 [1, 3] | Colchicine binding % ±SD (inhibition of [3H]colchicine binding) (tubulin) | Compound | Cell cycle percentage G0/G1 (K562 cells) | Cell cycle percentage G2/M (K562 cells) | Cell cycle percentage S (K562 cells) | Effect on cell cycle distribution (in words) (K562 cells)
1 | 27 ± 10 nM | 85 nM | 51±7% | COc1ccc2c(NC(C)=O)c(C(=O)c3cc(OC)c(OC)c(OC)c3)oc2c1 [Compound 3i, N-[6-Methoxy-2-(3,4,5-trimethoxybenzoyl)-1-benzofuran-3-yl]acetamide] | 27±5% | 37±6% | 36±8% | –
2 | 180 ± 30 nM | 212 nM | 49±2% | COc1ccc2c(NC(=O)CBr)c(C(=O)c3cc(OC)c(OC)c(OC)c3)oc2c1 [Compound 3k, 2-Bromo-N-[6-methoxy-2-(3,4,5-trimethoxybenzoyl)-1-benzofuran-3-yl]acetamide] | 6±1% | 67±8% | 27±4% | –
3 | 64 ± 20 nM | 115 nM | 54±1% | COc1ccc2c(NC(=O)CI)c(C(=O)c3cc(OC)c(OC)c(OC)c3)oc2c1 [Compound 3l, 2-Iodo-N-[6-methoxy-2-(3,4,5-trimethoxybenzoyl)-1-benzofuran-3-yl]acetamide] | 23±3% | 21±3% | 56±4% | caused an increase in the percentage of cells in S phase
4 | 30 ± 20 nM | 400 nM | 47±5% | COc1ccc2c(NC(=O)CCl)c(C(=O)c3cc(OC)c(OC)c(OC)c3)oc2c1 [Compound 3j, 2-Chloro-N-[6-methoxy-2-(3,4,5-trimethoxybenzoyl)-1-benzofuran-3-yl]acetamide] | 23±4% | 33±5% | 44±7% | caused cells to accumulate in late S phase
